These results are taken from ChEMBL document CHEMBL3352186, “Modification and biological evaluation of thiazole derivatives as novel inhibitors of metastatic cancer cell migration and invasion” (J Med Chem, 2014).

The structures appear in SMILES notation. The source made the active and inactive calls. The calls are words filed in the database; no cut-off is given here. A value given as a limit tells only on which side of the number the result lay.

The test system of one experiment is HeLa (Homo sapiens). Kind of experiment: Induction of disorganization of actin filaments in human HeLa cells assessed as decrease in F-actin staining intensity near cell membrane at 10^-6 M by phalloidin staining.
The subject of experiment [1] is MDA-MB-231. In words: Cytotoxicity against human MDA-MB-231 cells assessed as survival at 1 uM after 5 days. As to conditions: MDA-MB-231, 120 h, read-out: Survival. It is filed as functional.
In experiment [2] the test system is MDA-MB-231. In words: Antimigratory activity in human MDA-MB-231 cells after 24 hrs using transwell system by light microscopy. It is filed as functional, cell-based. Particulars: MDA-MB-231, 24 h. The gist of the method:
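Transwell chambers: 2.5×10^4 cells in serum-free, phenol red-free medium in the upper chamber, with DMEM + 5% FBS below as chemoattractant. Compounds at 10^-8, 10^-7, 10^-6 and 10^-5 M, with 0.1% DMSO vehicle, for 24 h. Membranes were scrubbed, formalin-fixed, methanol-permeabilized and stained with 0.1% crystal violet. Migrated cells were counted by light microscopy per 100× field as % of vehicle. IC50 is the concentration giving 50% migration inhibition.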

The subject of another experiment is Chorioallantoic membrane. Kind of experiment: Antiangiogenic activity in chicken egg embryo assessed as inhibition of bFGF/VEGF-induced angiogenesis in chorioallantoic membrane after 3 days. It is filed as functional. Particulars: Gallus gallus. The method in brief:
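Fertilized chick embryos were incubated at 37.5 °C for 3 days, removed from the shell, and kept 7 further days. Each compound was added to a collagen plug containing bFGF (10 ng/plug) plus VEGF (30 ng/plug) and placed on the CAM of 10-day embryos for 3 days. PBS was the negative control. Plugs were imaged and scored masked on a 0–3 angiogenesis scale, reported as mean ± SEM, and analysed by one-way ANOVA with Dunnett's test.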

For experiment [3], the system named is MDA-MB-231. Kind of experiment: Antiinvasive activity in human MDA-MB-231 cells at 10 uM after 24 hrs by matrigel assay. It is filed as functional. Particulars: MDA-MB-231, 24 h. The method in brief:
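Cells serum-starved 24 h, trypsinized and resuspended in medium with DMSO or compound; 2.5×10^4 cells/well seeded on Matrigel-coated inserts. Bottom well held 10% FBS medium with DMSO or 10 μM compound. After 24 h, non-invaded cells were scrubbed off and invaded cells fixed (4% formaldehyde, 10 min, RT), stained with 0.04% crystal violet and counted at 100× in five random fields. Result is % invasion relative to DMSO.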

For experiment [4], the system named is MDA-MB-231. In words: Antimigratory activity in human MDA-MB-231 cells over-expressed with fascin assessed as inhibition of cell migration at 10 uM after 24 hrs by Transwell assay.

One may read the IC50 as the concentration that inhibits the measured activity by half. Lower therefore signals inhibition by little substance. For orientation: inhibition means the percentage by which the read-out fell short of the control. For `CCCCCCCCCCCCn1c(-c2ccc(C)cc2C)cs/c1=N\C(=O)c1ccccc1`, in the experiment on HeLa (Homo sapiens), the outcome was Active. For the same molecule, the viability at 1 µM in the experiment with MDA-MB-231 [1] is 110%. Moreover, the IC50 in the experiment on MDA-MB-231 [2] was determined as 0.024 µM. Moreover, the inhibition entry with Chorioallantoic membrane is “Active”. The same molecule showed an inhibition at 10 µM in the experiment with MDA-MB-231 [3] of more than 50%.

`CCCCCCn1c(-c2ccc(C)cc2C)cs/c1=N\C(=O)c1ccccc1`: in the experiment with MDA-MB-231 [4], the inhibition entry is “inactive”. Also, the result with HeLa (Homo sapiens) was Active. Besides, the viability at 1 µM in the experiment with MDA-MB-231 [1] is 90%. In addition, the IC50 in the experiment on MDA-MB-231 [2] was found to be 0.045 µM. For the same molecule, the inhibition result with Chorioallantoic membrane is “Active”. The inhibition at 10 µM in the experiment on MDA-MB-231 [3] is more than 50%.

For the molecule `CCCN(C(=O)c1ccccc1)c1nc(-c2ccccc2)cs1`, in the experiment with HeLa (Homo sapiens), the result was Active. The viability at 1 µM with MDA-MB-231 [1] was found to be 116%. For the same molecule, the 50% inhibitory concentration (IC50) in the experiment on MDA-MB-231 [2] was 0.077 µM. The molecule further registered an inhibition at 10 µM in the experiment on MDA-MB-231 [3] of more than 50%.

Regarding `CCn1c(-c2ccc(C)cc2C)cs/c1=N\C(=O)c1ccccc1`, the viability at 1 µM with MDA-MB-231 [1] came out at 142%. This molecule also had a half-maximal inhibitory concentration (IC50) in the experiment with MDA-MB-231 [2] of 1.95 µM. For the same molecule, the inhibition at 10 µM in the experiment on MDA-MB-231 [3] was more than 50%.

Consider `Cc1sc(NC(=O)c2ccccc2)nc1-c1ccccc1`, for which the viability at 1 µM in the experiment with MDA-MB-231 [1] was 99%. Also, the half-inhibitory concentration (IC50) in the experiment on MDA-MB-231 [2] was more than 25 µM.

Take `O=C(Nc1nc(-c2ccccc2Cl)cs1)c1ccccc1`: in the experiment with MDA-MB-231 [1], the viability at 1 µM was determined as 102%. In addition, the half-maximal inhibitory concentration (IC50) in the experiment with MDA-MB-231 [2] worked out at 15 µM.

On to `CCCn1c(-c2ccccc2)cs/c1=N\C(=O)c1ccccc1`, for which the viability at 1 µM in the experiment on MDA-MB-231 [1] is 100%. Also, the IC50 with MDA-MB-231 [2] was 0.657 µM.

Take `CN(C(=O)c1ccccc1)c1nc(-c2ccc(Br)cc2)cs1`: in the experiment on MDA-MB-231 [1], the viability at 1 µM is 65.4%. Besides, the 50% inhibitory concentration (IC50) with MDA-MB-231 [2] worked out at 0.317 µM.

`Cc1ccc(-c2cs/c(=N\C(=O)c3ccccc3)n2C)c(C)c1`: the viability at 1 µM in the experiment with MDA-MB-231 [1] was 101%. In the experiment on MDA-MB-231 [2], this molecule registered an IC50 of 0.218 µM. This molecule had an inhibition at 10 µM in the experiment with MDA-MB-231 [3] of more than 50%.

For the molecule `CN(C(=O)c1ccccc1)c1nc(-c2ccccc2Cl)cs1`, the viability at 1 µM in the experiment on MDA-MB-231 [1] stood at 88.9%. The molecule further registered an IC50 in the experiment on MDA-MB-231 [2] of 0.0416 µM.

On to `COc1ccc(C(=O)N(C)c2nc(-c3cc(OC)c(OC)c(OC)c3)cs2)c(OC)c1`, for which the viability at 1 µM with MDA-MB-231 [1] is 119%. For the same molecule, inhibition in the experiment with MDA-MB-231 [2] was half-maximal at 5.04 µM (IC50).

With `COc1cccc(C(=O)Nc2nc(-c3cc(OC)c(OC)c(OC)c3)cs2)c1`, in the experiment with MDA-MB-231 [1], the viability at 1 µM came out at 92.6%. Moreover, it took 14 µM to reach half-maximal inhibition in the experiment on MDA-MB-231 [2] (IC50).

For the molecule `C=CCn1c(-c2ccc(C)cc2C)cs/c1=N\C(=O)c1ccccc1`, the viability at 1 µM in the experiment with MDA-MB-231 [1] is 115%. This molecule also registered a concentration for half-maximal inhibition (IC50) with MDA-MB-231 [2] of 0.456 µM.

For the molecule `Cn1c(C2CC2)cs/c1=N\C(=O)c1ccccc1`, the viability at 1 µM with MDA-MB-231 [1] was 90.7%. The same molecule displayed an IC50 in the experiment on MDA-MB-231 [2] of 0.104 µM.
